In ChEMBL document CHEMBL1817593, “C5'-Alkyl Substitution Effects on Digitoxigenin α-l-Glycoside Cancer Cytotoxicity” (ACS Med Chem Lett, 2011):

How the values were obtained:
TK-10 = assay: Cytotoxicity against human TK10 cells after 48 hrs by sulforhodamine B assay; type: functional; settings: TK-10, 48 h
KM12 = assay: Cytotoxicity against human KM12 cells after 48 hrs by sulforhodamine B assay; type: functional; settings: KM12, 48 h
HCT-116 = assay: Cytotoxicity against human HCT116 cells after 48 hrs by sulforhodamine B assay; type: functional; settings: HCT-116, 48 h
NCI-H460 [1] = assay: Cytotoxicity against human NCI-H460 cells assessed as cell death in serum free medium at 25 nM after 12 hrs by Hoechst 33342/propidium iodide staining based fluorescence microscopy; type: functional
Method in brief: (§1)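 NCI-H460 human lung cancer cells exposed 12 h to 10 nM–10 μM drug, including a 50 nM single-concentration test. Nuclei were stained with Hoechst 33342 and necrotic cells with propidium iodide. Apoptotic cells were scored by condensed or fragmented blue nuclei and necrotic cells by red PI staining. Total cell death (apoptosis plus necrosis) was recorded; N = 6.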

NCI-H460 [2] = assay: Cytotoxicity against human NCI-H460 cells assessed as cell viability at 1000 nM after 48 hrs by MTT assay; type: functional; settings: NCI-H460, 48 h, read-out: Activity
Method in brief: (§2)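 Viability of NCI-H460 cells was measured by MTT (mitochondrial enzymatic activity) after 48 h exposure, within a dose series spanning 1 nM–10 μM. N = 9, analysed by two-way ANOVA.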

UACC-62 = assay: Cytotoxicity against human UACC62 cells after 48 hrs by sulforhodamine B assay; type: functional; settings: UACC-62, 48 h
HT-29 = assay: Cytotoxicity against human HT-29 cells after 48 hrs by sulforhodamine B assay; type: functional; settings: HT-29, 48 h
NCI-H460 [3] = assay: Cytotoxicity against human NCI-H460 cells assessed as cell death in serum free medium at 10 nM after 12 hrs by Hoechst 33342/propidium iodide staining based fluorescence microscopy; type: functional; method in brief: as §1
RXF 393 = assay: Cytotoxicity against human RXF393 cells after 48 hrs by sulforhodamine B assay; type: functional; settings: RXF 393, 48 h
NCI-H460 [4] = assay: Cytotoxicity against human NCI-H460 cells assessed as cell death in serum free medium at 500 nM after 12 hrs by Hoechst 33342/propidium iodide staining based fluorescence microscopy; type: functional; method in brief: as §1
NCI-H460 [5] = assay: Cytotoxicity against human NCI-H460 cells assessed as cell death in serum free medium at 250 nM after 12 hrs by Hoechst 33342/propidium iodide staining based fluorescence microscopy; type: functional; method in brief: as §1
IGROV-1 = assay: Cytotoxicity against human IGROV1 cells after 48 hrs by sulforhodamine B assay; type: functional; settings: IGROV-1, 48 h
ACHN = assay: Cytotoxicity against human ACHN cells after 48 hrs by sulforhodamine B assay; type: functional
NCI-H522 = assay: Cytotoxicity against human NCI-H522 cells after 48 hrs by sulforhodamine B assay; type: functional; settings: NCI-H522, 48 h
NCI-H460 [6] = assay: Cytotoxicity against human NCI-H460 cells assessed as cell viability at 50 nM after 48 hrs by MTT assay; type: functional; settings: NCI-H460, 48 h, read-out: Activity; method in brief: as §2
NCI-H460 [7] = assay: Cytotoxicity against human NCI-H460 cells assessed as cell viability at 10 nM after 48 hrs by MTT assay; type: functional; settings: NCI-H460, 48 h, read-out: Activity; method in brief: as §2
OVCAR-3 = assay: Cytotoxicity against human OVCAR3 cells after 48 hrs by sulforhodamine B assay; type: functional; settings: OVCAR-3, 48 h
SNB-75 = assay: Cytotoxicity against human SNB75 cells after 48 hrs by sulforhodamine B assay; type: functional; settings: SNB-75, 48 h
NCI-H460 [8] = assay: Cytotoxicity against human NCI-H460 cells assessed as cell death in serum free medium at 10000 nM after 12 hrs by Hoechst 33342/propidium iodide staining based fluorescence microscopy; type: functional; method in brief: as §1
SN12C = assay: Cytotoxicity against human SN12C cells after 48 hrs by sulforhodamine B assay; type: functional
SK-MEL-2 = assay: Cytotoxicity against human SK-MEL-2 cells after 48 hrs by sulforhodamine B assay; type: functional; settings: SK-MEL-2, 48 h
RPMI-8226 = assay: Cytotoxicity against human RPMI8226 cells after 48 hrs by sulforhodamine B assay; type: functional; settings: RPMI-8226, 48 h
CAKI-1 = assay: Cytotoxicity against human Caki1 cells after 48 hrs by sulforhodamine B assay; type: functional; settings: CAKI-1, 48 h
SK-OV-3 = assay: Cytotoxicity against human SKOV3 cells after 48 hrs by sulforhodamine B assay; type: functional; settings: SK-OV-3, 48 h
NCI-H460 [9] = assay: Cytotoxicity against human NCI-H460 cells assessed as cell viability after 48 hrs by MTT assay; type: functional; settings: NCI-H460, 48 h
Method in brief: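 NCI-H460 cells were exposed to drug for 48 h, and viability was read by MTT as mitochondrial enzymatic activity. GI50 was derived from dose-response curves (1 nM–10 μM). Values are from three independent experiments with duplicate determinations, given with standard error of the mean.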

NCI-H460 [10] = assay: Cytotoxicity against human NCI-H460 cells assessed as cell death in serum free medium at 1000 nM after 12 hrs by Hoechst 33342/propidium iodide staining based fluorescence microscopy; type: functional; method in brief: as §1
DU-145 = assay: Cytotoxicity against human DU145 cells after 48 hrs by sulforhodamine B assay; type: functional; settings: DU-145, 48 h
PC-3 = assay: Cytotoxicity against human PC3 cells after 48 hrs by sulforhodamine B assay; type: functional; settings: PC-3, 48 h
NCI-H460 [11] = assay: Cytotoxicity against human NCI-H460 cells assessed as cell viability at 500 nM after 48 hrs by MTT assay; type: functional; settings: NCI-H460, 48 h, read-out: Activity; method in brief: as §2
HCC 2998 = assay: Cytotoxicity against human HCC2998 cells after 48 hrs by sulforhodamine B assay; type: functional; settings: HCC 2998, 48 h
HCT-15 = assay: Cytotoxicity against human HCT15 cells after 48 hrs by sulforhodamine B assay; type: functional; settings: HCT-15, 48 h
UACC-257 = assay: Cytotoxicity against human UACC257 cells after 48 hrs by sulforhodamine B assay; type: functional; settings: UACC-257, 48 h
SW-620 = assay: Cytotoxicity against human SW620 cells after 48 hrs by sulforhodamine B assay; type: functional; settings: SW-620, 48 h
MCF7 = assay: Cytotoxicity against human MCF7 cells after 48 hrs by sulforhodamine B assay; type: functional; settings: MCF7, 48 h
NCI-H460 [12] = assay: Cytotoxicity against human NCI-H460 cells assessed as cell viability at 1 nM after 48 hrs by MTT assay; type: functional; settings: NCI-H460, 48 h, read-out: Activity; method in brief: as §2
NCI-H460 [13] = assay: Cytotoxicity against human NCI-H460 cells assessed as cell viability at 100 nM after 48 hrs by MTT assay; type: functional; settings: NCI-H460, 48 h, read-out: Activity; method in brief: as §2
SK-MEL-28 = assay: Cytotoxicity against human SK-MEL-28 cells after 48 hrs by sulforhodamine B assay; type: functional; settings: SK-MEL-28, 48 h
NCI-H460 [14] = assay: Induction of apoptosis in human NCI-H460 cells in serum free medium after 12 hrs by Hoechst 33342/propidium iodide staining based fluorescence microscopy; type: functional, cell-based; settings: for IC50: NCI-H460, 12 h
Method in brief: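 NCI-H460 cells treated for 12 h at 10 nM to 10 μM. Total cell death (apoptosis plus necrosis) scored by Hoechst 33342/propidium iodide staining, with N = 6 and two-way ANOVA. IC50 obtained by nonlinear regression. Table values are the mean of three independent experiments with duplicate determinations.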

OVCAR-5 = assay: Cytotoxicity against human OVCAR5 cells after 48 hrs by sulforhodamine B assay; type: functional; settings: OVCAR-5, 48 h
MDA-MB-231 = assay: Cytotoxicity against human MDA-MB-231 cells after 48 hrs by sulforhodamine B assay; type: functional; settings: MDA-MB-231, 48 h

## CC(C)C[C@@H]1O[C@@H](O[C@H]2CC[C@@]3(C)[C@H](CC[C@@H]4[C@@H]3CC[C@]3(C)[C@@H](C5=CC(=O)OC5)CC[C@]43O)C2)CC[C@H]1O
TK-10
  GI50: 28.6 nM
KM12
  GI50: 55.9 nM
HCT-116
  GI50: 26.1 nM
NCI-H460 [1]
  Activity: 12.41%
NCI-H460 [2]
  viability at 1 µM: 3.64%
UACC-62
  GI50: 50.5 nM
HT-29
  GI50: 31.5 nM
NCI-H460 [3]
  Activity: 10.03%
RXF 393
  GI50: 18.6 nM
NCI-H460 [4]
  Activity: 62.18%
NCI-H460 [5]
  Activity: 21.86%
IGROV-1
  GI50: 29.9 nM
ACHN
  GI50: 12.2 nM
NCI-H522
  GI50: 23.6 nM
NCI-H460 [6]
  viability at 0.05 µM: 25.1%
NCI-H460 [7]
  viability at 0.01 µM: 49.2%
OVCAR-3
  GI50: 23.5 nM
SNB-75
  GI50: 85.3 nM
NCI-H460 [8]
  Activity: 100%
SN12C
  GI50: 23.7 nM
SK-MEL-2
  GI50: 115 nM
RPMI-8226
  GI50: 35.6 nM
CAKI-1
  GI50: 24.4 nM
SK-OV-3
  GI50: 43.1 nM
NCI-H460 [9]
  GI50: 8.27 nM
NCI-H460 [10]
  Activity: 94.8%
DU-145
  GI50: 16.6 nM
PC-3
  GI50: 46.3 nM
NCI-H460 [11]
  viability at 0.5 µM: 4.88%
HCC 2998
  GI50: 204 nM
HCT-15
  GI50: 40.3 nM
UACC-257
  GI50: 31.3 nM
SW-620
  GI50: 32 nM
MCF7
  GI50: 52.8 nM
NCI-H460 [12]
  viability at 0.001 µM: 81.8%
NCI-H460 [13]
  viability at 0.1 µM: 18.5%
SK-MEL-28
  GI50: 133 nM
NCI-H460 [14]
  Activity: Dose-dependent effect
  IC50: 458 nM
OVCAR-5
  GI50: 113 nM
MDA-MB-231
  GI50: 225 nM

## CC(C)[C@@H]1O[C@@H](O[C@H]2CC[C@@]3(C)[C@H](CC[C@@H]4[C@@H]3CC[C@]3(C)[C@@H](C5=CC(=O)OC5)CC[C@]43O)C2)CC[C@H]1O
TK-10
  GI50: 53.8 nM
KM12
  GI50: 152 nM
HCT-116
  GI50: 21.5 nM
NCI-H460 [1]
  Activity: 12.07%
NCI-H460 [2]
  viability at 1 µM: 5.21%
UACC-62
  GI50: 119 nM
HT-29
  GI50: 41.9 nM
NCI-H460 [3]
  Activity: 9.96%
RXF 393
  GI50: 14 nM
NCI-H460 [4]
  Activity: 50.85%
NCI-H460 [5]
  Activity: 22.73%
IGROV-1
  GI50: 54.2 nM
ACHN
  GI50: 17 nM
NCI-H522
  GI50: 26 nM
NCI-H460 [6]
  viability at 0.05 µM: 22.2%
NCI-H460 [7]
  viability at 0.01 µM: 50.7%
OVCAR-3
  GI50: 26 nM
SNB-75
  GI50: 92.6 nM
NCI-H460 [8]
  Activity: 100%
SN12C
  GI50: 23.7 nM
SK-MEL-2
  GI50: 170 nM
RPMI-8226
  GI50: 78.4 nM
CAKI-1
  GI50: 20.8 nM
SK-OV-3
  GI50: 118 nM
NCI-H460 [9]
  GI50: 7.66 nM
NCI-H460 [10]
  Activity: 90.66%
DU-145
  GI50: 19.5 nM
PC-3
  GI50: 61.9 nM
NCI-H460 [11]
  viability at 0.5 µM: 6.35%
HCC 2998
  GI50: 243 nM
HCT-15
  GI50: 62.2 nM
UACC-257
  GI50: 122 nM
SW-620
  GI50: 42.8 nM
MCF7
  GI50: 161 nM
NCI-H460 [12]
  viability at 0.001 µM: 81.1%
NCI-H460 [13]
  viability at 0.1 µM: 12.4%
SK-MEL-28
  GI50: 252 nM
NCI-H460 [14]
  Activity: Dose-dependent effect
  IC50: 533 nM
OVCAR-5
  GI50: 107 nM
MDA-MB-231
  GI50: 259 nM
